Experimental data published in ChEMBL document CHEMBL4680121, “Development of (4-methoxyphenyl)-1H-tetrazol-5-amine regioisomers as a new class of selective antitubercular agents” (Eur J Med Chem, 2020).

Columns and labels:
[1] = tested on: Mycobacterium intracellulare; assay: Antimycobacterial activity against Mycobacterium intracellulare assessed as inhibition of microbial growth incubated for 1 week by MABA method; assay type: functional; conditions: 168 h, time 1 weeks
Method in brief: (§1)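 Microplate Alamar Blue assay using two-fold serial microdilution in Middlebrook 7H9 broth with 10% OADC, compounds 0.125–512 µg/ml from DMSO stocks. Inoculum came from fresh LJ culture, was adjusted to McFarland 1 and diluted 1:20. Plates were incubated 1 week at 37 °C, Alamar blue was added and plates were re-incubated 24 h. MIC was the lowest concentration preventing the blue-to-pink change. Each plate carried growth and sterile controls.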

[2] = tested on: Mycobacterium tuberculosis; assay: Antitubercular activity against Mycobacterium tuberculosis Spec.192 assessed as fractional inhibitory concentration index in presence of 1/2 x MIC ethambutol incubated for 14 days by MABA method; assay type: functional; conditions: time 14 day
Method in brief: (§2)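 Interaction analysis in Middlebrook 7H9 with 10% OADC. Combination MICs came from mixing the derivative (1 to 1/32 MIC) with the reference drug at 1/2 MIC, and the reverse, after 14 days at 37 °C with McFarland 1 inoculum. FICI was calculated from the combination MIC values and the MICs alone.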

[3] = tested on: Mycobacterium tuberculosis; assay: Antitubercular activity against Mycobacterium tuberculosis Spec.192 assessed as reduction in bacterial growth incubated for 14 days in presence of 1/2 x MIC ethambutol by MABA method; assay type: functional; conditions: Mycobacterium tuberculosis, 192, 336 h; time 14 day
Method in brief: (§3)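 Checkerboard-type combination in Middlebrook 7H9 with 10% OADC. The test derivative at 1 to 1/32 of its MIC alone was mixed with the reference drug fixed at 1/2 its MIC. 4 ml samples were inoculated with McFarland 1 suspension and incubated 14 days at 37 °C. MIC is the lowest derivative concentration in combination that inhibited growth in liquid medium.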

Pseudomonas aeruginosa [4] = assay: Antibacterial activity against Pseudomonas aeruginosa NCTC 6749 assessed as bacterial growth inhibition measured after 18 hrs by two-fold serial microdilution method; assay type: functional
Method in brief: (§4)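 Two-fold serial broth microdilution in MH II medium following modified CLSI procedures. Compounds were dissolved in DMSO and diluted in medium to at most 1% solvent, tested from 0.03125 to 512 μg/ml. Final inoculum 10^6 CFU/ml. MIC was taken as the lowest concentration with no visible growth after 18 h at 35 °C.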

[5] = tested on: Mycobacterium scrofulaceum; assay: Antibacterial activity against Mycobacterium scrofulaceum assessed as inhibition of microbial growth incubated for 1 week by MABA method; assay type: functional; conditions: 168 h, time 1 weeks; method in brief: as §1
[6] = tested on: Mycobacterium tuberculosis; assay: Antitubercular activity against Mycobacterium tuberculosis H37Rv ATCC 25618 assessed as ethambutol MIC incubated for 14 days in presence of ethambutol by MABA method; assay type: functional; conditions: H37Rv ATCC 25618, 336 h, time 14 day
Method in brief: (§5)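 In Middlebrook 7H9 with 10% OADC, the reference drug (INH, RMP, SM or EMB) at 1 to 1/32 of its MIC alone was mixed with the test derivative fixed at 1/2 its MIC. 4 ml samples were inoculated with McFarland 1 suspension and incubated 14 days at 37 °C. MIC is the lowest drug concentration in combination that inhibited growth.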

[7] = tested on: Mycobacterium tuberculosis; assay: Antitubercular activity against Mycobacterium tuberculosis Spec.192 assessed as fractional inhibitory concentration index in presence of 1/2 x MIC isoniazid incubated for 14 days by MABA method; assay type: functional; conditions: time 14 day; method in brief: as §2
[8] = tested on: Mycobacterium tuberculosis; assay: Antitubercular activity against Mycobacterium tuberculosis Spec.192 assessed as rifampicin MIC incubated for 14 days in presence of rifampicin by MABA method; assay type: functional; conditions: Mycobacterium tuberculosis, 192, 336 h; time 14 day; method in brief: as §5
Escherichia coli = assay: Antibacterial activity against Escherichia coli ATCC 25922 assessed as bacterial growth inhibition measured after 18 hrs by two-fold serial microdilution method; assay type: functional; method in brief: as §4
[9] = tested on: Staphylococcus epidermidis; assay: Antibacterial activity against Staphylococcus epidermidis ATCC 35984/RP62A assessed as bacterial growth inhibition measured after 18 hrs by two-fold serial microdilution method; assay type: functional; method in brief: as §4
Pseudomonas aeruginosa [10] = assay: Antibacterial activity against Pseudomonas aeruginosa PAO1 assessed as bacterial growth inhibition measured after 18 hrs by two-fold serial microdilution method; assay type: functional; method in brief: as §4
[11] = tested on: Mycobacterium tuberculosis; assay: Antitubercular activity against Mycobacterium tuberculosis H37Rv ATCC 25618 assessed as inhibition of microbial growth incubated for 1 week by MABA method; assay type: functional; conditions: H37Rv ATCC 25618, 168 h, time 1 weeks
Method in brief: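 Microplate Alamar Blue assay in Middlebrook 7H9 broth with 10% OADC. Inoculum from fresh LJ culture was adjusted to McFarland 1 and diluted 1:20. DMSO stocks were two-fold serially diluted to final 0.125–512 µg/ml, with growth and sterile controls. Plates ran 1 week at 37 °C, then Alamar blue was added for 24 h. MIC is the lowest concentration preventing the blue-to-pink change.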

[12] = tested on: Mycobacterium tuberculosis; assay: Antitubercular activity against Mycobacterium tuberculosis Spec.192 assessed as isoniazid MIC incubated for 14 days in presence of isoniazid by MABA method; assay type: functional; conditions: Mycobacterium tuberculosis, 192, 336 h; time 14 day; method in brief: as §5
Klebsiella pneumoniae = assay: Antibacterial activity against Klebsiella pneumoniae ATCC 10031 assessed as bacterial growth inhibition measured after 18 hrs by two-fold serial microdilution method; assay type: functional; method in brief: as §4
HaCaT [13] = assay: Cytotoxicity against human HaCaT cells assessed as reduction in cell viability measured after 72 hrs by MTT assay; assay type: cell-based
Method in brief: (§6)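 MTT viability assay on cells grown in DMEM with 10% heat-inactivated FBS, penicillin/streptomycin and 20 mM HEPES at 37 °C/5% CO2. Cells were seeded at 1×10^4 per well and allowed to adhere for 24 h, then the medium was refreshed. Compounds were added at 20–140 μM for 72 h at 37 °C, followed by MTT (0.5 mg/mL in serum-free medium) for 4 h. Untreated cells served as control. IC50 is the concentration giving 50% growth inhibition versus control.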

HaCaT [14] = assay: Cytotoxicity against human HaCaT cells assessed as reduction in cell viability at 100 uM measured after 72 hrs by MTT assay; assay type: cell-based; method in brief: as §6
[15] = tested on: Mycolicibacterium fortuitum; assay: Antibacterial activity against Mycobacterium fortuitum assessed as inhibition of microbial growth incubated for 1 week by MABA method; assay type: functional; conditions: 168 h, time 1 weeks; method in brief: as §1
Caco-2 = assay: Cytotoxicity against human Caco-2 cells assessed as LDH release at 100 uM incubated for 72 hrs by LDH assay; assay type: cell-based; conditions: caco-2, 72 h
Method in brief: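 LDH release measured with a kit after 72 h exposure to 100 μM compound. Cells were seeded at 1×10^4 per well in DMEM or EMEM with 2% FBS. Absorbance was read at 490 nm. Release (%) = (A sample − A low control)/(A high control − A low control) × 100, with the Triton X-100 (1%) control taken as 100% release. Values are mean ± SD of three independent experiments run in triplicate.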

[16] = tested on: Mycobacterium tuberculosis; assay: Potentiation of streptomycin-induced antimycobacterial activity against Mycobacterium tuberculosis Spec.192 assessed as fold decrease in streptomycin MIC at 1/2X MIC incubated for 14 days in presence of streptomycin by MABA method; assay type: functional; conditions: time 14 day
Method in brief: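 Combination assay in Middlebrook 7H9 broth with 10% OADC. The reference drug (INH, RMP, SM or EMB) was varied from 1 to 1/32 of its MIC, and the test derivative was fixed at 1/2 its own MIC. Single-agent MICs were determined first by MABA. Inoculum was 1 McFarland, with 14 days of incubation at 37 °C. The endpoint was the lowest reference-drug concentration that inhibited growth.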

[17] = tested on: Mycobacterium tuberculosis; assay: Antitubercular activity against Mycobacterium tuberculosis Spec.192 assessed as reduction in bacterial growth incubated for 14 days in presence of 1/2 x MIC streptomycin by MABA method; assay type: functional; conditions: Mycobacterium tuberculosis, 192, 336 h; time 14 day; method in brief: as §3

**Q.** With COc1ccc(-n2nnnc2Nc2ccc(Br)cc2)cc1 as the molecule, how does the MIC [1] read?
**A.** 128 µg/mL

**Q.** What about the “fractional inhibitory concentration index (FICI)” value [2] of the same molecule?
**A.** 0.625

**Q.** And the MIC [3]?
**A.** 0.25 µg/mL

**Q.** What about the MIC (Pseudomonas aeruginosa [4]) of the same molecule?
**A.** > 256 µg/mL

**Q.** And the MIC [5]?
**A.** 512 µg/mL

**Q.** What about the MIC [6] of the same molecule?
**A.** 1 µg/mL

**Q.** And the “fractional inhibitory concentration index (FICI)” value [7]?
**A.** 4.125

**Q.** And the MIC [8]?
**A.** 0.25 µg/mL

**Q.** And the MIC (Escherichia coli)?
**A.** > 256 µg/mL

**Q.** And the MIC [9]?
**A.** > 256 µg/mL

**Q.** And the MIC (Pseudomonas aeruginosa [10])?
**A.** > 256 µg/mL

**Q.** And the MIC [11]?
**A.** 2 µg/mL

**Q.** What about the MIC [12] of the same molecule?
**A.** 0.5 µg/mL

**Q.** What about the MIC (Klebsiella pneumoniae) of the same molecule?
**A.** > 256 µg/mL

**Q.** And the IC50 (HaCaT [13])?
**A.** 131 µM

**Q.** What about the Activity (HaCaT [14]) of the same molecule?
**A.** Non-Toxic

**Q.** What about the MIC [15] of the same molecule?
**A.** > 512 µg/mL

**Q.** And the Activity (Caco-2)?
**A.** Non-Toxic

**Q.** And the “fold change (FC)” value [16]?
**A.** 4

**Q.** What about the MIC [17] of the same molecule?
**A.** 0.25 µg/mL

**Q.** For COc1ccc(-n2nnnc2Nc2cccc(Br)c2)cc1, which MIC [1] is on record?
**A.** 128 µg/mL

**Q.** And the “fractional inhibitory concentration index (FICI)” value [2]?
**A.** 0.75

**Q.** What about the MIC [3] of the same molecule?
**A.** 0.5 µg/mL

**Q.** And the MIC (Pseudomonas aeruginosa [4])?
**A.** > 256 µg/mL

**Q.** What about the MIC [5] of the same molecule?
**A.** 512 µg/mL

**Q.** And the MIC [6]?
**A.** 1 µg/mL

**Q.** And the “fractional inhibitory concentration index (FICI)” value [7]?
**A.** 4.125

**Q.** And the MIC [8]?
**A.** 0.25 µg/mL

**Q.** What about the MIC (Escherichia coli) of the same molecule?
**A.** > 256 µg/mL

**Q.** What about the MIC [9] of the same molecule?
**A.** > 256 µg/mL

**Q.** What about the MIC (Pseudomonas aeruginosa [10]) of the same molecule?
**A.** > 256 µg/mL

**Q.** What about the MIC [11] of the same molecule?
**A.** 2 µg/mL

**Q.** And the MIC [12]?
**A.** 0.5 µg/mL

**Q.** What about the MIC (Klebsiella pneumoniae) of the same molecule?
**A.** > 256 µg/mL

**Q.** And the IC50 (HaCaT [13])?
**A.** 138 µM

**Q.** And the Activity (HaCaT [14])?
**A.** Non-Toxic

**Q.** What about the MIC [15] of the same molecule?
**A.** 256 µg/mL

**Q.** And the Activity (Caco-2)?
**A.** < 17%

**Q.** And the “fold change (FC)” value [16]?
**A.** 2

**Q.** And the MIC [17]?
**A.** 0.5 µg/mL
